# Screens (PubChem)
# Many of the other results were omitted from the sample, so hits are more common in it than they were.
# Redox H2O2 prof = compounds producing H2O2 with reducing agent – biochemical, NIH compound library profiling, artefact control for MLSCN library redox annotation, primary screen | DTT-dependent redox cycling H2O2, phenol red/HRP absorbance; 100% = 100 µM peroxide control, 0% = buffer | activation, % at 10 µM | 0.03% of 200,000 active | AID 878, 2007;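 active means activation of at least 50% relative to the plate's high and low controls in the primary single-dose screen; inactive means activation below 50%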;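 further: compound incubated with DTT at 0.8 mM final as the reducing agent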
# Diaphorase inh = diaphorase inhibitors and chemical oxidizers, primary screen, counter-screen for diaphorase-coupled primary assays, biochemical, uHTS, resorufin fluorescence | diaphorase resazurin-to-resorufin fluorescence, NADH, 16 min; bacterial (C. kluyveri) enzyme, not human | inhibition, % at 20 µM | 0.69% of 190,000 active;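 active means primary screen inhibition at 20 µM above a set limit, cut at about 50% in these data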
#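 Assay system – diaphorase enzyme from Clostridium kluyveri · Amount – diaphorase 0.14 U/mL (working solution) · Times – reaction incubation of 16 min at room temperature · Controls – No-NADH positive control and DMSO neutral control · Signal – resorufin fluorescence 544/590 nm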
# G6PDH counter = L. mesenteroides G6PDH inhibitors, counter-screen for G6PDH-coupled screening assays, biochemical, Leuconostoc mesenteroides enzyme; glucose-6-phosphate dehydrogenase [Leuconostoc mesenteroides]; Purified L. mesenteroides G6PDH, diaphorase/resazurin coupled fluorescence, 45 min; inhibition, % at 5 µM; 0.12% of 200,000 active
# L major viab = Leishmania major promastigote growth inhibition, primary screen | Leishmania major promastigotes, resazurin fluorescence viability | inhibition, % at 10 µM | 9% of 200,000 active | AID 1063, 2008;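 further: promastigotes grown with compound for 44 hours at 28 °C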
# Diaphorase act = compounds boosting diaphorase resazurin reduction – biochemical, uHTS, resorufin fluorescence, counter-screen for diaphorase-coupled primary assays, primary screen | Diaphorase/resazurin coupled assay, 16 min; active compounds read high; 1 = vehicle wells, 0 = NADH-free wells | activation factor at 20 µM | 0.005% of 190,000 active;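 active means diaphorase activity raised at least twofold by the compound at 20 µM; inactive means activation factor below 2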
#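 Test system: Clostridium kluyveri diaphorase, purified enzyme; input: enzyme 0.07 U/mL final; buffer or medium: 50 mM HEPES pH 7.4 with 4.542 mM MgCl2, 0.005% Tween 20; also added: 0.114 mM NADH and 0.1 mM resazurin, final amounts; schedule: 16 min enzyme reaction, ambient temperature; technique: fluorescence of resorufin, 544 nm excitation, 590 nm emission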
# PfGluPho inh = PfG6PD enzyme inhibitors, primary screen, biochemical, fluorescence intensity, uHTS. PfGluPho enzyme, NADPH resazurin-diaphorase fluorescence. AID 504690, 2011. 0.78% of 350,000 active. inhibition, % at 20 µM. glucose-6-phosphate dehydrogenase-6-phosphogluconolactonase (Plasmodium falciparum 3D7);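 active means inhibition reaching at least a set limit at 20 µM in the primary screen, cut at about 59% in these data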
# Numbers stand for hits; n = inactive; x = no result shown. Unless noted, no stated cut-off is given here; in the data, active means inhibition above about 50%; inactive means the rest.
SMILES,Redox H2O2 prof,Diaphorase inh,G6PDH counter,L major viab,Diaphorase act,PfGluPho inh
CC(C)N(C(=O)CSc1nc2ccccc2n1-c1ccccc1)C(C)C,n,n,n,n,n,n
O=S(=O)(NCCCN1CCOCC1)c1ccc2ccccc2c1,n,x,n,90.7,x,n
CCOc1ccc(CCNC(=O)COC(=O)c2cccc(S(=O)(=O)N3CCCC3)c2)cc1OCC,x,x,x,x,x,n
Cc1nc2cc(-c3ccccc3)nn2c(C)c1CCC(=O)NC(C)c1ccc2c(c1)OCCO2 (stereo not drawn),n,n,n,95,n,n
O=C(CSc1ncc(-c2ccccc2)n1-c1ccccc1)NCc1ccco1,n,n,n,n,n,n
CC(C(=O)c1ccccc1)[n+]1cccc(C(N)=O)c1 (stereo not drawn),x,x,x,x,x,n
CCc1c(O)nc(SCC(=O)Nc2nc3ccccc3s2)n(C2CCCCC2)c1=O,x,x,x,x,x,n
CCN(CC)CCCOC(=O)C1(c2ccccc2)CCCC1,n,n,n,99,n,n
CC(=O)Oc1ccc2ccccc2c1C(NC(=O)Cc1ccccc1)c1ccccc1 (stereo not drawn),n,n,n,n,n,n
O=c1[nH]c2ccc(NCc3ccc(OCc4ccccc4Cl)cc3)cc2[nH]1,x,x,x,x,x,n
CCN(C(=O)CSc1nc(C)c(C)c(C)n1)C1CCS(=O)(=O)C1 (stereo not drawn),x,x,x,x,x,n
O=C(Cn1cnc2scc(-c3ccc(Br)cc3)c2c1=O)N1CCOCC1,n,n,n,n,n,n
CC(C)(C)c1cc(C(=O)N/N=C/c2ccc(F)cc2)n(-c2ccccc2)n1,n,n,n,n,n,n
O=C1CS/C(=N\C(=O)N2c3ccccc3Sc3ccccc32)N1,n,70,n,n,n,n
CCOc1ccc(-c2n[nH]c(C)c2-c2ccccc2OC)c(O)c1,n,n,n,n,n,n
Cc1c(C(=O)Nc2nnc(SCc3ccccc3Cl)s2)cccc1[N+](=O)[O-],n,n,n,74,n,n
CCOC(=O)N1CCC(N2Cc3cccc(C(=O)N4CCN(c5cccc(C)c5C)CC4)c3C2=O)CC1,n,n,n,62,n,n
COC(=O)c1ccc(NC(=O)C(=O)c2cn(CC(=O)N3CCOCC3)c3ccccc23)cc1,x,x,x,x,x,n
COc1ccccc1NC(=O)CN(Cc1ccco1)C(=O)c1ccc(Cl)nc1,n,n,n,n,n,n
CC(c1ccco1)N(C(=O)c1ccc(Cl)c([N+](=O)[O-])c1)c1ccccn1 (stereo not drawn),x,x,x,x,x,n
O=C(CSc1nncc2ccccc12)Nc1cccc(O)c1,x,x,x,x,x,n
Cc1cc(NC2CCCCC2)nc2ccccc12,n,n,n,84,n,n
CSc1cccc(CN2CCC(CO)(Cc3cccc(C(F)(F)F)c3)CC2)c1,n,n,n,81,n,n
CCOC(=O)C1CCN(Cc2cnc(Oc3ccc(Cl)cc3C)s2)CC1,n,n,n,90,n,n
CCN(CC)CCNC(=O)COc1ccc(Cl)cc1Cl,n,n,n,75.1,n,n
SMILES,Redox H2O2 prof,Diaphorase inh,G6PDH counter,L major viab,Diaphorase act,PfGluPho inh
CCn1cc(C(=O)N2CCCc3ccccc32)c2cc(OC)c(OC)cc2c1=O,n,n,n,n,n,n
COc1ccc(-c2c(C(C)=O)c(C)nc3sc4c(=O)[nH]nnc4c23)cc1,n,n,n,59,n,n
CC(C)CC(c1nnnn1Cc1cccs1)N1CCN(c2nc3ccccc3s2)CC1 (stereo not drawn),n,n,n,98,n,n
COc1ccc(S(=O)(=O)c2ccc(OC)cc2)cc1,n,n,n,n,n,n
CC(C)[C@H](NC(=O)NCCc1ccc(Cl)cc1)C(=O)O,n,n,n,n,n,n
COc1ccc(C(=O)/C=C/C(=O)N(CC(=O)NC2CCCCC2)Cc2ccccc2)c(O)c1,n,n,n,n,n,n
CC(C)NC(=O)NC(=O)COc1ccc(Br)cc1Br,x,n,n,67.3,n,n
CCCCOc1ccc(C(=O)Nc2ccc(N3CCN(C)CC3)cc2)cc1,n,n,n,62.5,n,n
CC(C)COC(=O)c1cc(=O)[nH]c2ccccc12,n,n,n,n,n,n
COc1cc(/C=N/NC(N)=S)ccc1OCc1ccc(C)cc1,n,n,n,100,n,n
CN(C)CCCNCCCNC(=O)/C(=N\O)c1ccccc1,x,x,x,x,x,n
CC1=NN(C(N)=S)C(=O)C1N=Nc1ccc(O)cc1 (stereo not drawn),n,n,n,57.8,n,n
CCOC(=O)c1c(NC(=O)COc2cccc3c2CCN(Cc2ccc(F)cc2)C3=O)sc2c1CCC2,n,n,n,n,n,x
COc1ccc(CN(C(=O)COc2ccccc2)c2ccccc2C(=O)O)cc1,x,x,x,x,x,n
Cc1ccc(C(=O)COC(=O)CNC(=O)CNC(=O)c2ccc(C)cc2)cc1,n,n,n,n,n,n
O=c1c2c(-c3ccc(Cl)cc3)csc2ncn1/N=C/c1cccc([N+](=O)[O-])c1O,n,n,n,n,n,n
COc1ccc(/C=C/CN2CCN(Cc3ccc(F)cc3)C(CCO)C2)cc1 (stereo not drawn),n,n,n,68.0,n,n
O=C(c1cc(N2C(=O)C3C4CCC(C4)C3C2=O)ccc1Cl)N1CCN(c2ccccc2)CC1 (stereo not drawn),n,n,n,72,n,n
CN(CCn1ccnc1)Cc1cn(-c2ccccc2)nc1-c1ccc2c(c1)OCO2,n,n,n,94,n,n
CCCN(CCC)S(=O)(=O)c1ccc(C(=O)Nc2nnc(-c3cc(OC)cc(OC)c3)o2)cc1,n,n,n,100.1,n,n
COc1cc(NS(=O)(=O)c2ccc(NC(=S)NC(=O)c3cccs3)cc2)nc(OC)n1,n,n,n,n,n,n
Nc1nc2n(n1)C(c1cccc(Br)c1)CC(c1ccc(F)cc1)N2 (stereo not drawn),n,n,n,93,n,n
Cc1ccc(NC(=O)N2N=C(c3ccc(F)cc3)CC2c2ccc(F)cc2)cc1 (stereo not drawn),n,n,n,n,n,n
N#CC1=CN(Cc2ccccc2)C=C(/C=N/Nc2ccccc2)C1,n,n,n,98,n,n
O=C(CNC(=O)c1ccncc1)N/N=C/c1cc(Br)ccc1O,n,n,n,98,n,n
